Measurements reported in ChEMBL document CHEMBL2424622, “Development of amino-pyrimidine inhibitors of c-Jun N-terminal kinase (JNK): kinase profiling guided optimization of a 1,2,3-benzotriazole lead” (Bioorg Med Chem Lett, 2013).

Tests used:
[1] = molecular target: T1, Inhibitor of nuclear factor kappa-B kinase subunit epsilon (Homo sapiens) (UniProt Q14164); assay: Competitive binding affinity to IKKepsilon (unknown origin) at 10 uM in presence of ATP relative to control
T1 sequence (whole entry): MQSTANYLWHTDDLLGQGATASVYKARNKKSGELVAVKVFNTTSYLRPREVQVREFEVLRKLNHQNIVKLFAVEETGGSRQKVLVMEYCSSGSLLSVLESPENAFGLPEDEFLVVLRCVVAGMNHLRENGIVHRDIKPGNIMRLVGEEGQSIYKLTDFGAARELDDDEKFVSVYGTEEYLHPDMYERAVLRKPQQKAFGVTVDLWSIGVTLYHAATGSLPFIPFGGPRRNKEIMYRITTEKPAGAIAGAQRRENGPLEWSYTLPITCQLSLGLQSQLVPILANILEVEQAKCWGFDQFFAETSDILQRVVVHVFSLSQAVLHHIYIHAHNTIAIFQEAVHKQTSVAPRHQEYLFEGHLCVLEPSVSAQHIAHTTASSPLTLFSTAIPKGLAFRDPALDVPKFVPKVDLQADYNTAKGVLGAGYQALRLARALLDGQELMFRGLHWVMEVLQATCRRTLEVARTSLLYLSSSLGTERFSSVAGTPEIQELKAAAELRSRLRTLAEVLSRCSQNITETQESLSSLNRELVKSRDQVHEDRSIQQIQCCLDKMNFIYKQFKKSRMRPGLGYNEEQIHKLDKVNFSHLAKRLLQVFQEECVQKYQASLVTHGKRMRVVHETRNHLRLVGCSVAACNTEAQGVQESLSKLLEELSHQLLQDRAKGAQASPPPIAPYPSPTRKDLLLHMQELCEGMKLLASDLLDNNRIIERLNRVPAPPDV

[2] = molecular target: T2, Serine/threonine-protein kinase STK11 (Homo sapiens) (UniProt Q15831); assay: Competitive binding affinity to LKB1 (unknown origin) at 10 uM in presence of ATP relative to control
T2 sequence (whole entry): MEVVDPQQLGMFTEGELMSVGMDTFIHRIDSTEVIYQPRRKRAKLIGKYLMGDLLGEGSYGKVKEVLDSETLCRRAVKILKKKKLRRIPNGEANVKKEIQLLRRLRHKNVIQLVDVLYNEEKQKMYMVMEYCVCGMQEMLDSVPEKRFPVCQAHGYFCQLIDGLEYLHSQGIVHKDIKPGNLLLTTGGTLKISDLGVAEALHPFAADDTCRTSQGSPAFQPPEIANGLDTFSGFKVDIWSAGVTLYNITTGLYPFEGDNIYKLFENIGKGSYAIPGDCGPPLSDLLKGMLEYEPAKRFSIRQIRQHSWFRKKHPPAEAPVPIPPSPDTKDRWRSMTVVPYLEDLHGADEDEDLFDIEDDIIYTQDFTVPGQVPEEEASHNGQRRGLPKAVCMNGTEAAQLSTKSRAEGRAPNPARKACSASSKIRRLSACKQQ
Method in brief: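 In vitro ATP-site competition binding assay, part of profiling against a diverse panel of 128 kinases. Each compound was tested at a single concentration of 10 µM. Kinome selectivity was summarized as S15 selectivity scores.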

[3] = molecular target: Myosin light chain kinase, smooth muscle (Homo sapiens) (UniProt Q15746); assay: Competitive binding affinity to MYLK (unknown origin) at 10 uM in presence of ATP relative to control
[4] = molecular target: Serine/threonine-protein kinase PLK3 (Homo sapiens) (UniProt Q9H4B4); assay: Competitive binding affinity to PLK3 (unknown origin) at 10 uM in presence of ATP relative to control
[5] = molecular target: T3, MAP/microtubule affinity-regulating kinase 4 (Homo sapiens) (UniProt Q96L34); assay: Competitive binding affinity to MARK4 (unknown origin) at 10 uM in presence of ATP relative to control
T3 sequence (whole entry): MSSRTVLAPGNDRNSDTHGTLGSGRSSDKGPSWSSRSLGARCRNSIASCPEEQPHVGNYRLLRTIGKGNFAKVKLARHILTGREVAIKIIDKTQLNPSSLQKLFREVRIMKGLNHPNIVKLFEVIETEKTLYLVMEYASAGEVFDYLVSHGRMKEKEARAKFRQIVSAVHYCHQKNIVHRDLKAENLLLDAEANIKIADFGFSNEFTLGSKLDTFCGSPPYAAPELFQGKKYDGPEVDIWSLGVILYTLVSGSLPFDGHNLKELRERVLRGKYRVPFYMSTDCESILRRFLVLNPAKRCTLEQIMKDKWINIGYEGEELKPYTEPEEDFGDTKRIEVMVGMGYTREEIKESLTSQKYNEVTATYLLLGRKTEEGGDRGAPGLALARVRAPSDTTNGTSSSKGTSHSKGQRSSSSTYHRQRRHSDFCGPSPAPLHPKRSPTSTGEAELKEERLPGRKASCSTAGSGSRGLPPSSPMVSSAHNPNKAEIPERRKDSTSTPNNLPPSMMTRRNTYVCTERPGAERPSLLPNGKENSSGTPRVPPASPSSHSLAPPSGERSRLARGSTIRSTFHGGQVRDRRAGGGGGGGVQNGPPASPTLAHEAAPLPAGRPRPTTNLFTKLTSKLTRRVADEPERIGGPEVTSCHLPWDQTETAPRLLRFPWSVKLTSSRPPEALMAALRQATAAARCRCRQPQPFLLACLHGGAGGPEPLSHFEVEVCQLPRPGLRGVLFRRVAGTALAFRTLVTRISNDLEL
Method in brief: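 In vitro ATP-site competition binding assay across a diverse panel of 128 kinases, with compound tested at a single concentration. Kinase selectivity scores (S15) were calculated from the panel profiles.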

Chain of Serine/threonine-protein kinase PLK3 (Homo sapiens) (Q9H4B4 whole entry, looked up): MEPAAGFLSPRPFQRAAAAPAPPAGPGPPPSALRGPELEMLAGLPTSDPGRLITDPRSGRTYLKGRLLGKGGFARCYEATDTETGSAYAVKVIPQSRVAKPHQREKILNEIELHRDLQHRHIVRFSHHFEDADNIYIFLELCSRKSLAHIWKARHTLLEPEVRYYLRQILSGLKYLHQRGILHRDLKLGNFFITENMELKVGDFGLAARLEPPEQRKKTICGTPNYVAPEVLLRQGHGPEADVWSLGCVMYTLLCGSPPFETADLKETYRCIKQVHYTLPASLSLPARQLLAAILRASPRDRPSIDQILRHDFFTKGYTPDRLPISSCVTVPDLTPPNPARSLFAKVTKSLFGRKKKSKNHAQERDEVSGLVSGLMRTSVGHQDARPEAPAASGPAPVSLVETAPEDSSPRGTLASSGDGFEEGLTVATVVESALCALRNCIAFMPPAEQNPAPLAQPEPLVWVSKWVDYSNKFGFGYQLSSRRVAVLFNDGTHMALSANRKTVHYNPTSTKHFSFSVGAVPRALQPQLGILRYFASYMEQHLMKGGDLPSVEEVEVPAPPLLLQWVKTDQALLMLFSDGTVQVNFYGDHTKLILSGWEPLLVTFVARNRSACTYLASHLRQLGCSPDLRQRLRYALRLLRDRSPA
Chain of Myosin light chain kinase, smooth muscle (Homo sapiens) (Q15746 whole entry): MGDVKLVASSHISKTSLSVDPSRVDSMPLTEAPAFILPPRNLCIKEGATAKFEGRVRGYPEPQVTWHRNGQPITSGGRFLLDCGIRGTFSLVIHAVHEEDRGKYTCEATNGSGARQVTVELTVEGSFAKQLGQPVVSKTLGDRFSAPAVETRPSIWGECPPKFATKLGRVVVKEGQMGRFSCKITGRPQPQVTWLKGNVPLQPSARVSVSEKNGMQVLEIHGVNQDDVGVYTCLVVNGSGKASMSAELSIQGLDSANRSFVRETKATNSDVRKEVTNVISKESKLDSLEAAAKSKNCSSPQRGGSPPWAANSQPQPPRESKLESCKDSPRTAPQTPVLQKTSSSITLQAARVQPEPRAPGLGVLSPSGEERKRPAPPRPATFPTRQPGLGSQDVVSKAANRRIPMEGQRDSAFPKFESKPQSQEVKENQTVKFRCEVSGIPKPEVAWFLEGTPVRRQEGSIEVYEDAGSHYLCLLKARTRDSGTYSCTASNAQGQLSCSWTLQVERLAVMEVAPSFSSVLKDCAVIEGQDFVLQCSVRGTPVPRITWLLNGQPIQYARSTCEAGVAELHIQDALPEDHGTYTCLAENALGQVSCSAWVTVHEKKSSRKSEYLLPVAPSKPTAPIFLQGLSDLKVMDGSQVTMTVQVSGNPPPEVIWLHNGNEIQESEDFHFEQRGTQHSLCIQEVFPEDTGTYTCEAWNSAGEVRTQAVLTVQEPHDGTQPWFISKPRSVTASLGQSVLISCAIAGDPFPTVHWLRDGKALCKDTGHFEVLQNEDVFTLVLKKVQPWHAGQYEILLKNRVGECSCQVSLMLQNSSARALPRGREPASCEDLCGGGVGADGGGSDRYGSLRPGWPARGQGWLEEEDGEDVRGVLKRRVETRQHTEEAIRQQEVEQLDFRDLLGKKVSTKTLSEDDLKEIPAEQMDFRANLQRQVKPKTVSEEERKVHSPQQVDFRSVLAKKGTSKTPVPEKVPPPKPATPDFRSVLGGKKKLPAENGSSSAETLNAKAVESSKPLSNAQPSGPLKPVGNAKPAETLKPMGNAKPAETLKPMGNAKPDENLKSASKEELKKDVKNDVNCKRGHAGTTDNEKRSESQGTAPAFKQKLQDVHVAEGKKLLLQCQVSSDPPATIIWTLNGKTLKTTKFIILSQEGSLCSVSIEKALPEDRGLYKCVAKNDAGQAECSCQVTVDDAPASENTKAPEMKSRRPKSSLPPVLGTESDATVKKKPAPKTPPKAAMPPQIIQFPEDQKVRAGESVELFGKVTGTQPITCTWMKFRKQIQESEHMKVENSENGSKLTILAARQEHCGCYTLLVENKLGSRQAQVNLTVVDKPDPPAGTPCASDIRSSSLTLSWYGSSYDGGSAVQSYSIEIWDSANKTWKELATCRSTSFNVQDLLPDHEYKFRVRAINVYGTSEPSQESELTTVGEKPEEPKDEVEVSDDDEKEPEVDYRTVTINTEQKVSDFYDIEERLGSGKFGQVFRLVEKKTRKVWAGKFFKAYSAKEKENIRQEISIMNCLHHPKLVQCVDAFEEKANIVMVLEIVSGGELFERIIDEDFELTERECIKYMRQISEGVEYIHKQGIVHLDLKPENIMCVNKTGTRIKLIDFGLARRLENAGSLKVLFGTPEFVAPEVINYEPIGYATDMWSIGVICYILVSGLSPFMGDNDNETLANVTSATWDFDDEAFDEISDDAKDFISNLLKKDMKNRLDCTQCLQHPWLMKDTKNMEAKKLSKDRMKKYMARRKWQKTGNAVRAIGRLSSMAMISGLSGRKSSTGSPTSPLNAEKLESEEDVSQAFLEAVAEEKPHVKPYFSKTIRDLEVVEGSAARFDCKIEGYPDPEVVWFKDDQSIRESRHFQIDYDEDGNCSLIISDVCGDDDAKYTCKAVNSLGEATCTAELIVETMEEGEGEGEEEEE

| inhibition [1] | inhibition [2] | inhibition [3] | inhibition [4] | inhibition [5] | Structure (SMILES) |
| --- | --- | --- | --- | --- | --- |
| < 50% | < 50% | 94% | 68% | < 50% | O[C@H]1CC[C@H](Nc2nccc(-n3nnc4ccccc43)n2)CC1 |
| < 50% | < 50% | 74% | < 50% | < 50% | O[C@H]1CC[C@H](Nc2nccc(-n3ncc4ccccc43)n2)CC1 |
| – | 75% | – | < 50% | 67% | O[C@H]1CC[C@H](Nc2nccc(-c3n[nH]c4ccccc34)n2)CC1 |
| < 50% | < 50% | < 50% | < 50% | < 50% | O[C@H]1CC[C@H](Nc2nccc(-n3ccc4ccccc43)n2)CC1 |
